Screening results (PubChem)
CAL PDZ FP-1 – blocks peptide binding to human CAL PDZ domain. Q9HD26. purified CAL PDZ, TMR-peptide fluorescence polarization, 1 h. inhibition, % at 20 µM. 330,000 compounds, 0.02% hits;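 active means highest replicate inhibition of at least 40%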;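 further: plate controls were DMSO neutral control wells for no effect and unlabeled competitor peptide control wells for full effect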
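material = purified tagged CAL PDZ domain construct (CerCALP) | buffer or medium = sodium phosphate/NaCl buffer pH 7.4 with TCEP, IgG, Thesit | reagent = TMR-labelled reporter peptide T*-PRC34 bound in PDZ groove | incubation = 1 h room-temperature incubation prior to read | measured by = fluorescence polarization (mP) | evaluation = percent inhibition from loss of millipolarization | control set = unlabelled peptide and DMSO controls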
CAL PDZ FP-2 – inhibitors of human CAL PDZ peptide binding | Q9HD26 | purified CAL PDZ, TMR-peptide fluorescence polarization, 1 h | inhibition, % at 24.9 µM | 300,000 compounds, 0.92% hits;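 active means mean inhibition of at least 30% with at least half of replicates also reaching 30%; inconclusive means no clear call, values can overlap the other calls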;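 further: 0% = DMSO neutral control and 100% = excess unlabeled competitor peptide PRC23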
S100A4 inh HTS – S100A4-myosin IIA interaction inhibition; AID 652163; P26447; inhibition, % at 10.7 µM; S100A4/TAMRA-MyoIIA peptide fluorescence polarization; 360,000 compounds, 0.14% hits;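 active means mean inhibition of at least 70% across replicates, with every replicate also reaching that level; inconclusive means mean inhibition reaches 70% but some replicates fall short; inactive means mean inhibition below 70%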
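Material: S100A4 monomer (human). Medium: Calcium-containing HEPES buffer, pH 7.2. Probe or stimulus: labelled myosin peptide probe, 5 nM. Compound dosing: one concentration per compound. Timing: polarization read 5 min after assay mix addition, stable 5–60 min. Benchmarks: DMSO as neutral control, TFP as positive control.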
DENV2 CPE – protects cells from dengue virus 2 cytopathic effect; CPE inhibition, % at 9.99 µM; 350,000 compounds, 1.7% hits; DENV2-infected cells, cytopathic effect rescue, plate reader; in the data active means CPE inhibition above about 20%, passing the limit was not always enough; inconclusive means no clear call, values can overlap the other calls; tested in BHK-21 cells;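 further: 0% = median of neutral control wells and 100% = median of positive control wells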
ERAP1 HTS inh – blocks human ERAP1 aminopeptidase activity; Q9NZ08; recombinant ERAP1, Leu-AMC fluorescence, 60 min; inhibition, % at 10.7 µM; 340,000 compounds, 0.15% hits;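 active means mean replicate inhibition of at least 30%, or all replicates individually reaching that 30% level; inactive means mean below 30% and not every replicate reaching it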;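 further: 0% = neutral control wells and 100% = L-leucinethiol positive control wells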
Target sequence (Q9NZ08 whole entry, looked up): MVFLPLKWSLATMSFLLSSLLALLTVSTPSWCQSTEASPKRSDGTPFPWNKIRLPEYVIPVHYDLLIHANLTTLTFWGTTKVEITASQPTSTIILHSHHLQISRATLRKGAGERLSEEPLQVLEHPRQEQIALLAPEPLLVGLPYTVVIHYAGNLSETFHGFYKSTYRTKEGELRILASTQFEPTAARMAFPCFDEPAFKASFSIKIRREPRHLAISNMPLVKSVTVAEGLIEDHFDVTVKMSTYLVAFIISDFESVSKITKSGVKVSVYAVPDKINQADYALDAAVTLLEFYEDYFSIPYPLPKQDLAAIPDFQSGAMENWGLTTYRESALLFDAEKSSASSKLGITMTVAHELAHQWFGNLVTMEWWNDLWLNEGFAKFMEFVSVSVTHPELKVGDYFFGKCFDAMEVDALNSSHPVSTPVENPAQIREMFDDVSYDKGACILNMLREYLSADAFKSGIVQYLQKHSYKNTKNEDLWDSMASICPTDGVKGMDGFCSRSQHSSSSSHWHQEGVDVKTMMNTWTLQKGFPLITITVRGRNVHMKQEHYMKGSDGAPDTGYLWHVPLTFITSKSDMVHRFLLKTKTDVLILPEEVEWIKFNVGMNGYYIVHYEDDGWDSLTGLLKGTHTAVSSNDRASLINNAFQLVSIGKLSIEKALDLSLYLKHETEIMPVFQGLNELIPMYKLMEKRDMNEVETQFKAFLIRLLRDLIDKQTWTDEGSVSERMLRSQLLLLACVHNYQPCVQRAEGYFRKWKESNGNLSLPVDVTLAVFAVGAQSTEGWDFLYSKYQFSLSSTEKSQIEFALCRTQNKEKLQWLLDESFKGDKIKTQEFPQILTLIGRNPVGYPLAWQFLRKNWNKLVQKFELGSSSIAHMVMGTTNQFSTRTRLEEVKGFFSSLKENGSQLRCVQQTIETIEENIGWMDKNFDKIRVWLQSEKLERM
SIRT5 block – sirtuin-5 (human) deacylase inhibition; Q9NXA8; Purified SirT5, succinyl-peptide AMC, trypsin-coupled fluorescence; inhibition, % at 15 µM; 330,000 compounds, 1.1% hits; AID 652115; in the data active means inhibition above about 15%; inconclusive means no clear call, values can overlap the other calls
An asterisk follows results filed as active. The list is not random: actives were taken first. Their share in the collection is about 2.9%.

O=C(C[C@H]1C=C[C@H](NC(=O)c2cccnc2)[C@H](CO)O1)NCc1ccc(Cl)c(Cl)c1 was read as S100A4 inh HTS 3, DENV2 CPE 6, ERAP1 HTS inh -2 and SIRT5 block 5.
`C[C@H](CO)N1C[C@H](C)[C@@H](CN(C)C(=O)Nc2ccc(F)cc2)Oc2ncc(C#C[C@@H](C)O)cc2C1=O` gave S100A4 inh HTS -13, DENV2 CPE 3, ERAP1 HTS inh 2 and SIRT5 block -6.
For Cc1nn(Cc2ccc(Cl)c(Cl)c2)c(C)c1NC(=O)c1sc2ccccc2c1Cl the results were CAL PDZ FP-2 35*.
For O=C(Nc1nccs1)[C@H]1[C@H](CO)[C@H]2Cn3c(cccc3=O)[C@H]2N1C(=O)C1CCC1 the results were S100A4 inh HTS 4, DENV2 CPE -3, ERAP1 HTS inh 0 and SIRT5 block 16*.
For CCCNC(=O)C[C@@H]1CC[C@@H]2[C@H](COC[C@H](O)CN2Cc2ccc(Cl)c(Cl)c2)O1 the results were S100A4 inh HTS 5, DENV2 CPE 5, ERAP1 HTS inh 1 and SIRT5 block -2.
For COc1cccc(S(=O)(=O)Nc2ccc3c(c2)C(=O)N(C)C[C@H](OC)[C@H](C)CN(C(=O)Cc2cccnc2)[C@@H](C)CO3)c1 the results were S100A4 inh HTS 0, DENV2 CPE 1 and ERAP1 HTS inh -2.
CC(=O)Nc1cccc(C(=O)OCC(=O)Nc2ccc(Cl)cn2)c1 was read as CAL PDZ FP-1 -1, S100A4 inh HTS -7, DENV2 CPE 56*, ERAP1 HTS inh 4 and SIRT5 block 4.
`CCOC(=O)c1ccc(-n2c(C)nc3c(cnn3-c3ccccc3Cl)c2=O)cc1` gave CAL PDZ FP-1 1 and CAL PDZ FP-2 78*.
Screening C#CCN(C[C@H]1[C@H](OC(=O)Nc2c(C)noc2C)[C@H](OC(=O)Nc2c(C)noc2C)C[C@@H](C(=O)OC)[C@H]1C(=O)OC)S(=O)(=O)c1ccc(C)cc1 returned S100A4 inh HTS 2, DENV2 CPE 70*, ERAP1 HTS inh -1 and SIRT5 block -4.
`Cc1noc(C)c1S(=O)(=O)Nc1cccc2c1O[C@H](CN(C)C(=O)NC(C)C)[C@H](C)CN([C@H](C)CO)C2=O` gave S100A4 inh HTS -5, DENV2 CPE 3, ERAP1 HTS inh 4 and SIRT5 block 0.
For COc1ccc(S(=O)(=O)NCC(=O)NCc2cc(=O)n(C)c(=O)n2C)cc1 the results were CAL PDZ FP-1 -1, S100A4 inh HTS 2, DENV2 CPE 57*, ERAP1 HTS inh -4 and SIRT5 block 8.
Screening CN1CCC(=O)N([C@H](COc2ccccc2)Cc2ccccc2)CC1 returned CAL PDZ FP-1 -2, CAL PDZ FP-2 -5, S100A4 inh HTS 1, DENV2 CPE 20*, ERAP1 HTS inh 12 and SIRT5 block -1.
Screening COc1ccc(S(=O)(=O)Nc2ccc3c(c2)C(=O)N([C@@H](C)CO)C[C@H](C)[C@@H](CN(C)S(=O)(=O)c2ccc(Cl)cc2)OCCCC[C@@H](C)O3)cc1 returned S100A4 inh HTS 41, DENV2 CPE 8, ERAP1 HTS inh 0 and SIRT5 block 9.
For CCN(CC(=O)Nc1ccccc1C(F)(F)F)C(=O)Cn1c(=O)cnc2ccccc21 the results were CAL PDZ FP-1 -2, CAL PDZ FP-2 0, S100A4 inh HTS -3, DENV2 CPE 0, ERAP1 HTS inh 32* and SIRT5 block 0.
C[N+]1(CC(=O)OC2CCCCCCCCCCC2)CCCC1 was read as CAL PDZ FP-1 -1, CAL PDZ FP-2 97*, S100A4 inh HTS -2, DENV2 CPE inconclusive, ERAP1 HTS inh 3 and SIRT5 block -7.
`CC(C)=CCOc1c2ccoc2cc2oc(=O)ccc12` gave CAL PDZ FP-1 -1, CAL PDZ FP-2 0, S100A4 inh HTS -4, DENV2 CPE 125*, ERAP1 HTS inh -1 and SIRT5 block 0.
For Cc1ccc(S(=O)(=O)Nc2ccc3c(c2)C(=O)N([C@H](C)CO)C[C@@H](C)[C@H](CN(C)Cc2ccc(-c4ccccc4)cc2)O3)cc1 the results were S100A4 inh HTS -4, DENV2 CPE 2, ERAP1 HTS inh -4 and SIRT5 block 18*.
Screening O=C(C1=C[C@@H](c2ccc3c(c2)OCO3)C[C@@H](OCc2ccc(CO)cc2)O1)N1CCN(Cc2ccccc2)CC1 returned S100A4 inh HTS 61, DENV2 CPE 16, ERAP1 HTS inh -6 and SIRT5 block 5.
For C[C@@H]1CCCCO[C@H](CN(C)C)[C@@H](C)CN([C@@H](C)CO)C(=O)c2cc(NC(=O)Nc3ccccc3)ccc2O1 the results were S100A4 inh HTS -9, DENV2 CPE 6, ERAP1 HTS inh 0 and SIRT5 block -3.
For Cc1ccc(Nc2nc(NCC3CCCO3)nc(N)c2[N+](=O)[O-])cc1C (stereo unspecified) the results were CAL PDZ FP-1 0, CAL PDZ FP-2 31*, S100A4 inh HTS 2, DENV2 CPE inconclusive, ERAP1 HTS inh 2 and SIRT5 block -3.
For Cc1ccc(S(=O)(=O)Nc2ccc(NC(=O)Nc3cccc(C(F)(F)F)c3)cc2)cc1 the results were CAL PDZ FP-1 -2, CAL PDZ FP-2 74*, S100A4 inh HTS -4, DENV2 CPE 2, ERAP1 HTS inh -1 and SIRT5 block -1.
Screening C/C=C/c1cccc(-c2nc(C(=O)NC3CCC3)cc3c2[C@@H](CCO)N(S(=O)C(C)(C)C)C3)c1 (stereo partly specified) returned S100A4 inh HTS 0, DENV2 CPE -3, ERAP1 HTS inh 11 and SIRT5 block 22*.
`C/C=C/c1ccc([C@H]2[C@@H](CO)N(C(C)=O)[C@H]2CNC(=O)c2ccccc2)cc1` gave S100A4 inh HTS -3, DENV2 CPE 24*, ERAP1 HTS inh -1 and SIRT5 block 3.
CCSc1nnc(NC(=O)CSc2sc3c(O)cc(=O)[nH]c3c2C#N)s1 was read as CAL PDZ FP-1 -2, CAL PDZ FP-2 -8, S100A4 inh HTS -1, DENV2 CPE 0, ERAP1 HTS inh 2 and SIRT5 block 32*.
Screening C[C@@H]1CN([C@@H](C)CO)C(=O)Cc2cc(NC(=O)C3CC3)ccc2O[C@H]1CN(C)S(=O)(=O)c1ccccc1 returned S100A4 inh HTS 0, DENV2 CPE 34*, ERAP1 HTS inh 2 and SIRT5 block 1.
Screening C[C@@H](NC(=O)C[C@H]1C=C[C@@H](NC(=O)C2CCC2)[C@H](CO)O1)c1ccccc1 returned S100A4 inh HTS 101*, DENV2 CPE -5, ERAP1 HTS inh 4 and SIRT5 block 4.
